From ChEMBL document CHEMBL1177744, “An efficient and economical MTT assay for determining the antioxidant activity of plant natural product extracts and pure compounds” (J Nat Prod, 2010)
Values joined by “and” are separate entries in the source; they are usually repeats but may differ in a detail not shown here. Identical values can stand only once.

Experiment: Antioxidant activity assessed as formazan formation induced absorbance changes at 25 ppm at 570 nm at 37 degC for 6 hrs by MTT assay
Assay type: functional
Procedure, shortened: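 Cell-free redox assay: MTT in water (190 µL) vortexed 1 min with sample (10 µL) in DMSO in a capped 2 mL glass vial. DMSO (200 µL) then added to give 50:50 water-DMSO, and the mixture vortexed again. Incubated 6 h at 37 °C, then 200 µL read at 570 nm for formazan. Triplicates, experiment repeated 10 times, mean absorbance reported.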

Row | Compound | deltaA
1 | O=C(/C=C/c1ccc(O)c(O)c1)O[C@@H]1C[C@](O)(C(=O)O)C[C@@H](O)[C@H]1O | 0.72
2 | C[C@H]1[C@H](C)CC[C@]2(C(=O)O)CC[C@]3(C)C(=CC[C@@H]4[C@@]5(C)CC[C@H](O)C(C)(C)[C@@H]5CC[C@]43C)[C@H]12 | 0.43
3 | COc1ccc(-c2cc(=O)c3ccc(OC)cc3o2)cc1 | 0.17
4 | CCCCCCCC/C=C\CCCCCCCCCCCC(=O)O | 0.68
5 | COc1cc(/C=C/C(O)=C/C(=O)/C=C/c2ccc(O)cc2)ccc1O | 0.61
6 | COc1cc(/C=C/C(=O)O)ccc1O | 0.29
7 | COc1ccc(-c2coc3cc(O)cc(O)c3c2=O)cc1 | 0.37
8 | O=c1cc(-c2ccccc2)oc2cc(O)cc(O)c12 | 0.3
9 | COc1cc(/C=C/C(=O)CC(=O)/C=C/c2ccc(O)c(OC)c2)ccc1O | 0.85
10 | CC(C)=CCC/C(C)=C/C=C/C(C)=C/C=C/C(C)=C/C=C/C=C(C)/C=C/C=C(C)/C=C/C=C(\C)CCC=C(C)C | 0.59
11 | CCCCCCCCCC(=O)O | 0.51
12 | CCCCCCCCCCCC(=O)O | 0.19
13 | O=C(O)C1=C/C(=C\C=[N+]2/c3cc(O)c(O[C@@H]4O[C@H](CO)[C@@H](O)[C@H](O)[C@H]4O)cc3C[C@H]2C(=O)[O-])C[C@@H](C(=O)O)N1 | 0.6
14 | CC1=C(/C=C/C(C)=C/C=C/C(C)=C/C=C/C=C(C)/C=C/C=C(C)/C=C/C2=C(C)CCCC2(C)C)C(C)(C)CCC1 | 0.32
15 | O=C1O[C@H]([C@@H](O)CO)C(O)=C1O | 0.5
16 | O=c1c(-c2ccc(O)cc2)coc2cc(O)cc(O)c12 | 0.29
17 | COc1ccc(-c2cc(=O)c3ccccc3o2)cc1 | 0.24
18 | O=C(O)CC(=O)OC[C@@H]1O[C@H](Oc2cc3c(O)cc(O)cc3[o+]c2-c2ccc(O)c(O)c2)[C@@H](O)[C@H](O)[C@H]1O | 0.2
19 | COc1ccc(-c2cc(=O)c3ccc(O)cc3o2)cc1 | 0.23
20 | CC12CCC(CC1=O)C2(C)C (centres undefined) | 0.24
21 | CCCCCC/C=C\CCCC(=O)O | 0.17
22 | O=c1c(O)c(-c2ccc(O)c(O)c2)oc2cc(O)cc(O)c12 | 0.75 and 0.3
23 | Cc1cc(C(C)(C)C)c(O)c(C(C)(C)C)c1 | 0.51
24 | CC/C=C\C/C=C\C/C=C\CCCCCCCC(=O)OC | 0.25
25 | CCCCCCCCC(=O)O | 0.16

Row | Compound | deltaA
26 | CCCCCCCCCCCCCCCCCCCCCCC(=O)O | 0.27
27 | CCCCCCCCCCCCCCCCCCC(=O)O | 0.53
28 | O=C(O[C@@H]1Cc2c(O)cc(O)cc2O[C@H]1c1cc(O)c(O)c(O)c1)c1cc(O)c(O)c(O)c1 | 0.92
29 | O=c1cc(-c2ccc(O)c(O)c2)oc2cc(O)cc(O)c12 | 0.66
30 | CCCCCCCC/C=C\CCCCCCCCCCCCCC(=O)O | 0.89
31 | O=c1cc(-c2ccccc2)oc2c(O)c(O)ccc12 | 0.49
32 | COc1cc(O)c2c(=O)c(OC)c(-c3ccc(OC)c(OC)c3)oc2c1 | 0.23
33 | CCCCCCCCCCCCCC(=O)O | 0.58
34 | COC(=O)/C=C/C(C)=C\C=C\C(C)=C\C=C\C=C(C)\C=C\C=C(C)\C=C\C(=O)O | 0.61
35 | CCCCCCCCCCCCCCCCC(=O)O | 0.91
36 | Oc1cc(O)c2c(c1)OC(c1ccc(O)c(O)c1)C(O)C2 (racemic) | 1.18
37 | C[C@H]1O[C@@H](Oc2cc3c(O)cc(O)cc3[o+]c2-c2ccc(O)c(O)c2)[C@@H](O[C@@H]2O[C@H](CO)[C@@H](O)[C@H](O)[C@H]2O)[C@@H](O)[C@@H]1O | 0.17
38 | CCCCC/C=C\C/C=C\CCCCCCCC(=O)O | 0.68
39 | CC(C)CCC[C@@H](C)[C@H]1CC[C@H]2[C@@H]3CC=C4C[C@@H](O[C@@H]5O[C@H](CO)[C@@H](O)[C@H](O)[C@H]5O)CC[C@]4(C)[C@H]3CC[C@]12C | 0.3
40 | CC(C)CCC[C@@H](C)[C@H]1CC[C@H]2[C@@H]3CC=C4C[C@@H](O)CC[C@]4(C)[C@H]3CC[C@]12C | 0.22
41 | Oc1cc(O)c2c(c1)O[C@@H](c1cc(O)c(O)c(O)c1)[C@H](O)C2 | 0.99
42 | O=C(O)/C=C/c1ccc(O)c(O)c1 | 0.69
43 | CC(C)(C)c1cc(O)ccc1O | 0.51
44 | Oc1cc(O)c2c(c1)O[C@H](c1ccc(O)c(O)c1)[C@@H](O)C2 | 0.88
45 | COc1ccccc1-c1cc(=O)c2c(OC)cccc2o1 | 0.27
46 | CCCCCCCCCCCCC(=O)O | 0.47
47 | CCCCCCCCCCC(=O)O | 0.19
48 | C[C@@H]1O[C@@H](Oc2c(-c3ccc(O)c(O)c3)oc3cc(O)cc(O)c3c2=O)[C@H](O)[C@H](O)[C@H]1O | 0.3
49 | O=C(O)/C=C/c1ccc2c(c1)OCO2 | 0.19
50 | Cc1cccc(O)c1O | 0.86

Row | Compound | deltaA
51 | O=C(O)c1ccc(O)cc1 | 0.13
52 | O=C(O[C@@H]1Cc2c(O)cc(O)cc2O[C@@H]1c1ccc(O)c(O)c1)c1cc(O)c(O)c(O)c1 | 1.18
53 | COc1ccc(-c2coc3cc(O)ccc3c2=O)cc1 | 0.2
54 | CCCCCCCCCCCCCCCCCCCCC(=O)O | 0.22
55 | COc1ccc2ccc(=O)oc2c1 | 0.18
56 | CCCCCCCC(=O)O | 0.17
57 | CCCCCCCCCCCCCCCCCC(=O)O | 0.47
58 | Oc1cccc(O)c1O | 0.86
59 | O=C(O)/C=C/c1ccc(O)cc1 | 0.15
60 | O=C(O)CCc1ccc(O)cc1 | 0.17
61 | Oc1cc(O)c2c(c1)O[C@@H](c1ccc(O)c(O)c1)[C@H](O)C2 | 0.53
62 | O=c1c(-c2ccc(O)cc2)coc2cc(O[C@@H]3O[C@H](CO)[C@@H](O)[C@H](O)[C@H]3O)cc(O)c12 | 0.33
63 | CCCCCCCCCCCCCCCCCCCCCC(=O)O | 0.25
64 | COc1cc(C(=O)O)ccc1O | 0.19
65 | Oc1cc(O)c2c(c1)O[C@H](c1ccc(O)c(O)c1)[C@H](O)C2 | 0.17
66 | Cc1c(C)c2c(c(C)c1O)CC[C@@](C)(CCC[C@H](C)CCC[C@H](C)CCCC(C)C)O2 | 0.56
67 | CCCC/C=C\CCCCCCCCC(=O)O | 0.19
68 | O=c1c(-c2ccc(O)cc2)coc2cc(O)ccc12 | 0.48
69 | CCCCCCCCCCCCCCCCCCCCCCCC(=O)O | 0.16
70 | O=c1cc(-c2ccc(O)cc2)oc2cc(O)cc(O)c12 | 0.14
71 | CCCCCCCCCCCCCCCCCCCC(=O)O | 0.25
72 | C[C@H]1O[C@@H](OC[C@@H]2O[C@H](Oc3cc4c(O)cc(O)cc4[o+]c3-c3ccc(O)c(O)c3)[C@@H](O[C@@H]3O[C@H](CO)[C@@H](O)[C@H](O)[C@H]3O)[C@H](O)[C@H]2O)[C@@H](O)[C@@H](O)[C@@H]1O | 0.28
73 | COc1ccc(-c2cc(=O)c3c(O)cc(O)cc3o2)cc1 | 0.26
74 | O=C(/C=C/c1ccc(O)cc1)CC(=O)/C=C/c1ccc(O)cc1 | 0.37
